Data on 35 compounds can be found in ChEMBL document CHEMBL1153881, “The influence of an ethylene spacer on the 5-HT(1A) and 5-HT(2A) receptor affinity of arylpiperazine derivatives of amides with N-acylated amino acids and 3-differently substituted pyrrolidine-2,5-diones” (Eur J Med Chem, 2009).

The term Ki denotes a dissociation constant, usually derived from enzyme kinetics or from competition with a known ligand.

Structures are written as SMILES.

The target of one experiment is 5-hydroxytryptamine receptor 2A (Rattus norvegicus, UniProt P14842). The experiment is described as follows: Displacement of [3H]ketanserin from 5HT2A receptor in rat cortical membrane. Format: cell membranes. Background: In a radioligand displacement assay an active substance lowers the binding of a labelled ligand.
5-hydroxytryptamine receptor 2A, sequence (P14842 whole entry): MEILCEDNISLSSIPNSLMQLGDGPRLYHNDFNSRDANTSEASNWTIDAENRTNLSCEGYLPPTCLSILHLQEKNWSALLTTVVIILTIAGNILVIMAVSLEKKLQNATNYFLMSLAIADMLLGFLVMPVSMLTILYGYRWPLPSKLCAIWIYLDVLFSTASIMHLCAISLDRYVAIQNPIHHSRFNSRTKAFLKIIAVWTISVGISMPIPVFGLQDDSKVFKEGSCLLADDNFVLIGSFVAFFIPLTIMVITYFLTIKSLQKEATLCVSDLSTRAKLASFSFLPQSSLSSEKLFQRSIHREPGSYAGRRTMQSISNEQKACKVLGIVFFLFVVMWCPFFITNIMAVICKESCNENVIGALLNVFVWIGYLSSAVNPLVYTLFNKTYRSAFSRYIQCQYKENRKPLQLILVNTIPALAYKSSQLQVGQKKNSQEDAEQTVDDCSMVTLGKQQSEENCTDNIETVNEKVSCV
`COc1ccccc1N1CCN(CCCCNC(=O)[C@@H]2CCCN2C(=O)C2CCCCC2)CC1` returned an inhibition constant Ki of 990 nM.
On the same count and under the same terms, the result for `O=C(N[C@H]1CC(=O)N(CCN2CCN(c3cccc(Cl)c3)CC2)C1=O)C1CCCCC1` reads 1410 nM; that for `COc1ccccc1N1CCN(CCCCNC(=O)[C@@H]2CCCN2C(=O)C23CC4CC(CC(C4)C2)C3)CC1`, 503 nM.
Compound `O=C(NCCCCN1CCN(c2cccc(Cl)c2)CC1)[C@@H]1CCCN1C(=O)c1ccccc1` showed a Ki of 128 nM.
On the same count and under the same terms, the result for `O=C1CCC(=O)N1CCN1CCN(c2cccc(Cl)c2)CC1` reads 2120 nM; that for `COc1ccccc1N1CCN(CCCNC(=O)[C@@H]2CCCN2C(C)=O)CC1`, 3140 nM; that for `O=C(NCCN1CCN(c2cccc(Cl)c2)CC1)[C@@H]1CCC(=O)N1C(=O)C1CCCCC1`, 3260 nM.
Regarding `COc1ccccc1N1CCN(CCN2C(=O)C[C@H](NC(=O)C3CCCCC3)C2=O)CC1`, the Ki is 7340 nM.
For `COc1ccccc1N1CCN(CCNC(=O)[C@@H]2CCCN2C(C)=O)CC1`, the Ki was determined as 8600 nM.
The same measure, in the same setting: under `COc1ccccc1N1CCN(CCNC(=O)[C@@H]2CCC(=O)N2C(=O)C2CCCCC2)CC1` stands 14900 nM.
In turn, `COc1ccccc1N1CCN(CCN2C(=O)CC(C3CCCCC3)C2=O)CC1` (stereo not drawn) displayed a Ki of 868 nM.
On the same count and under the same terms, the result for `O=C(NCCCCN1CCN(c2cccc(Cl)c2)CC1)[C@@H]1CCC(=O)N1C(=O)C1CCCCC1` reads 163 nM; that for `O=C(NCCN1CCN(c2cccc(Cl)c2)CC1)[C@@H]1CCCN1C(=O)c1ccccc1`, 1300 nM; that for `COc1ccccc1N1CCN(CCN2C(=O)CCC2=O)CC1`, 17600 nM.
`O=C(N[C@H]1CC(=O)N(CCCN2CCN(c3cccc(Cl)c3)CC2)C1=O)C1CCCCC1` registered a Ki of 92 nM.
The same measure, in the same setting: under `O=C1CC(C2CCCCC2)C(=O)N1CCN1CCN(c2cccc(Cl)c2)CC1` (stereo not drawn) stands 137 nM; under `O=C1CC2(CCCCC2)C(=O)N1CCN1CCN(c2cccc(Cl)c2)CC1`, 15 nM.
On the same count and under the same terms, the result for `O=C(NCCN1CCN(c2cccc(Cl)c2)CC1)[C@@H]1CCCN1C(=O)C1CCCC1` reads 357 nM.
Still for that read-out and setting: under `COc1ccccc1N1CCN(CCN2C(=O)C[C@H](NC(=O)CC3CC4CCC3C4)C2=O)CC1` (stereo partly drawn) stands 12400 nM; under `COc1ccccc1N1CCN(CCNC(=O)[C@@H]2CCCN2C(=O)C23CC4CC(CC(C4)C2)C3)CC1`, 1920 nM.
With `COc1ccccc1N1CCN(CCNC(=O)[C@@H]2CCC(=O)N2C(=O)c2ccccc2)CC1`, the affinity, expressed as Ki, was 8710 nM.
`COc1ccccc1N1CCN(CCN2C(=O)CC(NC(C)=O)C2=O)CC1` (stereo not drawn): the Ki was found to be 5680 nM.
Compound `COc1ccccc1N1CCN(CCN2C(=O)C[C@H](NC(=O)C34CC5CC(CC(C5)C3)C4)C2=O)CC1` returned a Ki of 4800 nM.
The same measure, in the same setting: the result for `COc1ccccc1N1CCN(CCNC(=O)[C@@H]2CCCN2C(=O)C2CCCCC2)CC1` reads 2330 nM; that for `O=C(NCCCN1CCN(c2cccc(Cl)c2)CC1)[C@@H]1CCC(=O)N1C(=O)C1CCCCC1`, 800 nM; that for `O=C(N[C@H]1CC(=O)N(CCCCN2CCN(c3cccc(Cl)c3)CC2)C1=O)c1ccccc1`, 75 nM.
Still for that read-out and setting: the result for `O=C(N[C@H]1CC(=O)N(CCN2CCN(c3cccc(Cl)c3)CC2)C1=O)c1ccccc1` reads 1740 nM.
The compound `COc1ccccc1N1CCN(CCN2C(=O)CC3(CCCCC3)C2=O)CC1` had an inhibition constant (Ki) of 254 nM.

In another experiment the target is T1, 5-hydroxytryptamine receptor 1A (Rattus norvegicus, UniProt P19327).
T1 sequence (P19327 whole entry): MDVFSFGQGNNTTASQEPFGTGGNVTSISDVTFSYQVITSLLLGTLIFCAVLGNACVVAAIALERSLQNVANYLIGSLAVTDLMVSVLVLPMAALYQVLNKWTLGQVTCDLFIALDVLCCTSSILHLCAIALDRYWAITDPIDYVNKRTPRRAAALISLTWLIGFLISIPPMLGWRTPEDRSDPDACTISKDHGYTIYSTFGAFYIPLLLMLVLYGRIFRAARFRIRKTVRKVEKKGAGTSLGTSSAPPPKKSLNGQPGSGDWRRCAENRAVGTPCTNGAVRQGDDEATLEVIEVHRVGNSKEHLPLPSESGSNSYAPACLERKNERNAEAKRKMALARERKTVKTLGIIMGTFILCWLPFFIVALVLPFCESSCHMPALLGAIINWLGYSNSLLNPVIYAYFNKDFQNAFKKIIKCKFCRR
Kind of experiment: Displacement of [3H]8-OH-DPAT from 5HT1A receptor in rat hippocampal membrane. Format: cell membranes, Hippocampus. The essentials:
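Native receptor in rat hippocampal membranes, labelled with [3H]-8-OH-DPAT (170 Ci/mmol) and displaced by the compounds, which were tested without further purification. Screening used two compound concentrations. Full binding curves used 7–9 concentrations, each run in triplicate, and Ki was derived from inhibition of binding.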
In turn, `COc1ccccc1N1CCN(CCCCNC(=O)[C@@H]2CCCN2C(=O)C2CCCCC2)CC1` came in with a Ki of 19 nM.
On the same count and under the same terms, under `O=C(N[C@H]1CC(=O)N(CCN2CCN(c3cccc(Cl)c3)CC2)C1=O)C1CCCCC1` stands 3780 nM.
On the same count and under the same terms, under `COc1ccccc1N1CCN(CCCCNC(=O)[C@@H]2CCCN2C(=O)C23CC4CC(CC(C4)C2)C3)CC1` stands 3 nM.
For `O=C(NCCCCN1CCN(c2cccc(Cl)c2)CC1)[C@@H]1CCCN1C(=O)c1ccccc1`, the Ki was 78 nM.
On the same count and under the same terms, the result for `O=C1CCC(=O)N1CCN1CCN(c2cccc(Cl)c2)CC1` reads 3670 nM.
Take `COc1ccccc1N1CCN(CCCNC(=O)[C@@H]2CCCN2C(C)=O)CC1`: the affinity corresponds to a Ki of 580 nM.
Compound `O=C(NCCN1CCN(c2cccc(Cl)c2)CC1)[C@@H]1CCC(=O)N1C(=O)C1CCCCC1` yielded a Ki of 8520 nM.
Turning to `COc1ccccc1N1CCN(CCN2C(=O)C[C@H](NC(=O)C3CCCCC3)C2=O)CC1`, the affinity corresponds to a Ki of 7440 nM.
On the same count and under the same terms, under `COc1ccccc1N1CCN(CCNC(=O)[C@@H]2CCCN2C(C)=O)CC1` stands 6600 nM; under `COc1ccccc1N1CCN(CCNC(=O)[C@@H]2CCC(=O)N2C(=O)C2CCCCC2)CC1`, 1000 nM.
`COc1ccccc1N1CCN(CCN2C(=O)CC(C3CCCCC3)C2=O)CC1` (stereo not drawn) showed a Ki of 24 nM.
The same measure, in the same setting: the result for `COc1ccccc1N1CCN(CCCN2C(=O)C[C@H](NC(C)=O)C2=O)CC1` reads 480 nM; that for `O=C(NCCCCN1CCN(c2cccc(Cl)c2)CC1)[C@@H]1CCC(=O)N1C(=O)C1CCCCC1`, 111 nM.
With `COc1ccccc1N1CCN(CCCN2C(=O)C[C@H](NC(=O)CC3CC4CCC3C4)C2=O)CC1` (stereo partly drawn), the affinity, expressed as Ki, was 40 nM.
Still for that read-out and setting: the result for `COc1ccccc1N1CCN(CCCNC(=O)[C@@H]2CCC(=O)N2C(=O)c2ccccc2)CC1` reads 390 nM.
The same measure, in the same setting: under `COc1ccccc1N1CCN(CCCCNC(=O)[C@@H]2CCC(=O)N2C(=O)C2CCCCC2)CC1` stands 17 nM; under `O=C(NCCN1CCN(c2cccc(Cl)c2)CC1)[C@@H]1CCCN1C(=O)c1ccccc1`, 1950 nM.
Still for that read-out and setting: the result for `COc1ccccc1N1CCN(CCCN2C(=O)C[C@H](NC(=O)C34CC5CC(CC(C5)C3)C4)C2=O)CC1` reads 63 nM; that for `COc1ccccc1N1CCN(CCN2C(=O)CCC2=O)CC1`, 2090 nM.
For `O=C(N[C@H]1CC(=O)N(CCCN2CCN(c3cccc(Cl)c3)CC2)C1=O)C1CCCCC1`, the Ki was 360 nM.
On the same count and under the same terms, under `O=C1CC(C2CCCCC2)C(=O)N1CCN1CCN(c2cccc(Cl)c2)CC1` (stereo not drawn) stands 227 nM.
Still for that read-out and setting: the result for `O=C1CC2(CCCCC2)C(=O)N1CCN1CCN(c2cccc(Cl)c2)CC1` reads 4.3 nM; that for `O=C(NCCN1CCN(c2cccc(Cl)c2)CC1)[C@@H]1CCCN1C(=O)C1CCCC1`, 2010 nM.
For `COc1ccccc1N1CCN(CCN2C(=O)C[C@H](NC(=O)CC3CC4CCC3C4)C2=O)CC1` (stereo partly drawn), the affinity, expressed as Ki, was 497 nM.
As for `COc1ccccc1N1CCN(CCNC(=O)[C@@H]2CCCN2C(=O)C23CC4CC(CC(C4)C2)C3)CC1`, the Ki stood at 350 nM.
`COc1ccccc1N1CCN(CCNC(=O)[C@@H]2CCC(=O)N2C(=O)c2ccccc2)CC1`: the affinity, expressed as Ki, was 1510 nM.
Same read-out and setting: the result for `COc1ccccc1N1CCN(CCN2C(=O)CC(NC(C)=O)C2=O)CC1` (stereo not drawn) reads 7590 nM; that for `COc1ccccc1N1CCN(CCN2C(=O)C[C@H](NC(=O)C34CC5CC(CC(C5)C3)C4)C2=O)CC1`, 579 nM; that for `COc1ccccc1N1CCN(CCCCN2C(=O)C[C@H](NC(C)=O)C2=O)CC1`, 69 nM.
`COc1ccccc1N1CCN(CCNC(=O)[C@@H]2CCCN2C(=O)C2CCCCC2)CC1` gave a Ki of 3550 nM.
In turn, `O=C(NCCCN1CCN(c2cccc(Cl)c2)CC1)[C@@H]1CCC(=O)N1C(=O)C1CCCCC1` came in with an inhibitory constant (Ki) of 1730 nM.
On the same count and under the same terms, under `COc1ccccc1N1CCN(CCCN2C(=O)C[C@H](NC(=O)C3CCCCC3)C2=O)CC1` stands 230 nM; under `O=C(N[C@H]1CC(=O)N(CCCCN2CCN(c3cccc(Cl)c3)CC2)C1=O)c1ccccc1`, 41 nM.
Consider `O=C(N[C@H]1CC(=O)N(CCN2CCN(c3cccc(Cl)c3)CC2)C1=O)c1ccccc1`, for which the affinity corresponds to a Ki of 10000 nM.
In turn, `COc1ccccc1N1CCN(CCN2C(=O)CC3(CCCCC3)C2=O)CC1` came in with a Ki of 5.7 nM.
